Screens deposited in PubChem by several laboratories.
T cruzi repl: blocks replication of Trypanosoma cruzi. T. cruzi beta-gal in NIH3T3, luminescence, 90 h. inhibition, % (test concentration not listed). 300,000 compounds, 1.4% hits. AID 1885;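 active = mean inhibition across valid replicates above about 55%, limit read from the data; inconclusive = mean below that limit but half or more replicates reach it; inactive = mean below it, under half of replicates reach it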;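 also: signal also drops with host cell toxicity which is not excluded here; 0% = plate median of DMSO wells and 100% = zero luminescence signal; higher percent means less beta-gal luminescence so fewer parasites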
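Assay system: NIH/3T3 fibroblasts plus reporter T. cruzi. Amount: NIH/3T3 cells, 5,000 per well. Buffer or medium: DMEM, 2% fetal bovine serum. Doses: compound pinned at 50 nL/well, DMSO. Schedule: ≥90 h infection period, 3 h prior cell attachment. Signal: luminescent β-galactosidase signal after 60 min lysis. Read-out: parasite load inhibition, %.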
CHOP UPR activ: activators of apoptotic arm of unfolded protein response (CHOP); AID 449763; CHO-CHOP luciferase reporter, UPR activation, luminescence; percent of tunicamycin response over DMSO baseline; activation, % at 10 µM; 330,000 compounds, 0.34% hits;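 active = at 10 µM dose, activation of 40% or more, normalized to positive control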;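 also: 100% = tunicamycin at 10 µg/mL and 0% = DMSO alone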
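Assay system: CHO-CHOP cells, stable luciferase reporter of PERK-eIF2a-CHOP signalling / Buffer or medium: F12 plus 10% serum / Compound dosing: one dose, 10 µM in 0.5% DMSO / Times: 6 h compound treatment, 37 °C / Technique: luciferase luminescence / Read-out: % reporter activation, DMSO baseline versus tunicamycin full activation / Benchmarks: tunicamycin and DMSO controls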
Dynein cargo inh: blocks dynein driven cargo transport along microtubules; z-score, hits read low; 3617.4 mouse cells, GR-EGFP nuclear translocation imaging; test concentration mostly 20 µM; stimulated with dexamethasone, 1 µM; hits give low values; 220,000 compounds, 0.47% hits; AID 1381;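 active = plate z-score of nuclear minus cytoplasmic receptor signal below a set negative limit, without overly bright fluorescence or cell loss, cut at about -3.5 in these data, passing the limit was not always enough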;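 also: z-score of nuclear minus cytoplasmic ring GR-EGFP intensity difference per well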
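Buffer or medium: tet-free, stripped-serum medium; reagent: dexamethasone at 1.0 µM final, 30 min; incubation: 48 h induction, 1 h compound, 30 min dex at 37 °C; measured by: formaldehyde fixation, Hoechst nuclear stain, 10x automated fluorescence imaging; read-out: nuclear-to-cytoplasmic GR-EGFP distribution per well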
CHOP inhibitor: CHOP inhibition in unfolded protein response; CHO-K1 CHOP-promoter luciferase, tunicamycin-induced, 15-18 h; inhibition, % at 10 µM; 220,000 compounds, 3.8% hits; AID 2732;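 active = compounds that reduced the stress-induced luciferase reporter signal by more than about 70% of percent inhibition, limit read from the data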;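 also: 0% = tunicamycin plus vehicle and 100% = wells without tunicamycin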
XBP1 UPR activ: adaptive UPR (XBP1) activation. activation, % at 20 µM. CHO-XBP1 luciferase reporter, IRE1-XBP1 UPR activation, luminescence; percent of tunicamycin response, DMSO as zero. AID 463104. 330,000 compounds, 0.33% hits;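 active = versus positive control, 20 µM dose yields 30% or more activation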;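 also: 100% = tunicamycin at 10 µg/mL and 0% = DMSO only wells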
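Material: CHO-XBP1 cells stably carrying IRE1-XBP1-driven luciferase reporter | Medium: F12 with 10% serum | Compound dosing: 20 µM single concentration, DMSO 1% | Incubation: Overnight seeding at 37 °C, 6 h compound treatment at 37 °C | Detection: Steady-Glo luminescence read | Read-out basis: % activation of reporter signal versus tunicamycin and DMSO controls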
Lmaj promast: Leishmania major promastigote growth inhibition; inhibition, % at 10 µM; Leishmania major promastigotes, resazurin fluorescence viability; 200,000 compounds, 9% hits; in the data active = inhibition above about 50%;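 also: promastigotes grown with compound for 44 hours at 28 °C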
* = called active by the depositor. The entries come from a sample that favours hits as a whole.

How did COc1cccc(-c2csc(N3CCN(C(=O)Nc4ccc(Cl)cc4)CC3)n2)c1 do in these assays?
T cruzi repl: 4.0; CHOP UPR activ: 2.1; Dynein cargo inh: 0.819; CHOP inhibitor: 6.7; XBP1 UPR activ: -0.1; Lmaj promast: 28.9

Results for Cc1cc(C(C)(C)C)ccc1OCCn1ccnc1 ?
T cruzi repl: 10.9; CHOP UPR activ: -1.6; Dynein cargo inh: -0.348; CHOP inhibitor: 17.2; XBP1 UPR activ: -1.0; Lmaj promast: 61.8*

Results for CC(=O)c1sc(N/N=C2\CC3CCC2(C)C3(C)C)nc1C (stereo unspecified) ?
T cruzi repl: 29.4; CHOP UPR activ: -0.2; Dynein cargo inh: -0.55; CHOP inhibitor: 17.3; XBP1 UPR activ: -3.5; Lmaj promast: 82.6*

What do the screens show for `CCN(C(=O)CN1C(=O)S/C(=C\c2cccc(OC)c2)C1=O)C1CCS(=O)(=O)C1` (stereo unspecified)?
T cruzi repl: -12.7; CHOP UPR activ: -1.1; XBP1 UPR activ: -4.3

What do the screens show for `COC(=O)C1=CN(Cc2ccc(OC)c(OC)c2)C=C(C(=O)OC)C1c1cccc(O)c1`?
T cruzi repl: 58.3*; CHOP UPR activ: 3.8; XBP1 UPR activ: -3.0

Results for CCOC(=O)c1ccc(NC(=O)CCc2nc(-c3ccc(Cl)cc3)no2)cc1 ?
T cruzi repl: 28.6; CHOP UPR activ: -2.9; Dynein cargo inh: -0.421; CHOP inhibitor: 72.8*; XBP1 UPR activ: 1.0; Lmaj promast: -2.1

What do the screens show for `CC1CC(C)(C)N2C(=O)C3(Nc4ccccc4S3)c3cccc1c32` (stereo unspecified)?
T cruzi repl: 22.5; CHOP UPR activ: -1.4; Dynein cargo inh: 0.584; CHOP inhibitor: 91.4*; XBP1 UPR activ: -1.6; Lmaj promast: 32.0

Results for Cc1nc(N2CCc3ccccc3C2)[nH]c(=O)c1Cc1ccccc1 ?
T cruzi repl: -5.9; CHOP UPR activ: -0.8; Dynein cargo inh: -1.16; CHOP inhibitor: 78.0*; XBP1 UPR activ: -2.3; Lmaj promast: -4.8

Results for Cc1ccc(NNC(=O)C(=O)N2CCCCC2)cc1 ?
T cruzi repl: 42.7; CHOP UPR activ: -1.3; Dynein cargo inh: 0.554; CHOP inhibitor: -31.8; XBP1 UPR activ: -1.1; Lmaj promast: 65.7*

How did CC1CC2=C(NC(=S)NC2c2cccc(F)c2)/C(=C/c2cccc(F)c2)C1 (stereo unspecified) do in these assays?
T cruzi repl: 58.6*; Dynein cargo inh: -0.813; CHOP inhibitor: 86.3*; Lmaj promast: 27.7

What do the screens show for `CCOC(=O)c1c(NC(=O)Nc2ccc(Cl)cc2)sc(C)c1C`?
T cruzi repl: -0.7; CHOP UPR activ: 0.8; Dynein cargo inh: -0.329; CHOP inhibitor: 29.5; XBP1 UPR activ: 1.4; Lmaj promast: -1.7

How did Cc1ccc(NCc2cccnc2)cc1 do in these assays?
T cruzi repl: -9.2; CHOP UPR activ: -1.5; Dynein cargo inh: -0.896; CHOP inhibitor: -1.6; XBP1 UPR activ: -4.2; Lmaj promast: 30.9

What do the screens show for `CC(C)(C)N(Cc1ccccc1)C(=O)CN1C(=O)NC2(CCCCCC2)C1=O`?
CHOP UPR activ: 0.4; XBP1 UPR activ: 0.9

How did c1ccc(Cn2cc(-c3ccccc3)cn2)cc1 do in these assays?
CHOP UPR activ: 4.1; XBP1 UPR activ: 0.4

Results for FC(F)(F)c1cnc(Sc2nc3nccc(-c4ccc(Cl)cc4)n3n2)c(Cl)c1 ?
T cruzi repl: 55.5*; CHOP UPR activ: -3.6; Dynein cargo inh: -0.038; CHOP inhibitor: 60.3; XBP1 UPR activ: -0.1; Lmaj promast: 5.2

Results for CCCn1c(=O)c2[nH]c(-c3ccc(OCC(=O)Nc4ccc(C#N)cc4)cc3)nc2n(CCC)c1=O ?
CHOP UPR activ: 1.9; CHOP inhibitor: -14.1; XBP1 UPR activ: -7.8

Results for NC(=O)N/N=C/c1ccc(-c2cccc(C(F)(F)F)c2)o1 ?
T cruzi repl: 7.6; CHOP UPR activ: 1.7; Dynein cargo inh: -0.635; CHOP inhibitor: 36.5; XBP1 UPR activ: 2.4; Lmaj promast: -2.4

Results for CC(C)Oc1cccc(C(=O)C2CCCN(Cc3cccn3-c3cccnc3)C2)c1 (stereo unspecified) ?
T cruzi repl: 53.0; CHOP UPR activ: 0.0; Dynein cargo inh: -0.417; CHOP inhibitor: 16.6; XBP1 UPR activ: 4.2

Results for O=C(Nc1ccc(F)cc1F)c1cc(Cl)sc1Cl ?
T cruzi repl: -4.4; CHOP UPR activ: 0.9; XBP1 UPR activ: -0.8

Results for Cc1ccc(Cl)cc1N1CCN(C(=O)Cc2ccc(-n3c(=O)[nH]c4ccsc4c3=O)cc2)CC1 ?
T cruzi repl: 17.4; CHOP UPR activ: 0.9; Dynein cargo inh: 0.316; CHOP inhibitor: -4.5; XBP1 UPR activ: -1.9; Lmaj promast: 56.7*

What do the screens show for `COC(=O)C1=C(N)Oc2c(oc(CO)cc2=O)C1c1ccc(F)cc1` (stereo unspecified)?
T cruzi repl: 5.4; CHOP UPR activ: -2.3; Dynein cargo inh: 0.194; CHOP inhibitor: -11.1; XBP1 UPR activ: -1.5

Results for O=C(NCCN1CCOCC1)c1ccc(NS(=O)(=O)c2cccc([N+](=O)[O-])c2)cc1 ?
T cruzi repl: -10.1; CHOP UPR activ: -0.6; XBP1 UPR activ: 3.0

How did CCCCCc1c(C)nc(N2CCc3ccccc32)[nH]c1=O do in these assays?
T cruzi repl: -23.1; Dynein cargo inh: 0.441; CHOP inhibitor: 73.0*; Lmaj promast: 18.7

Results for O=C(OCC(=O)c1ccc(Cl)cc1Cl)c1ccc2c(c1)C(=O)N(c1cccc3ncccc13)C2=O ?
T cruzi repl: -22.8; CHOP UPR activ: -2.9; Dynein cargo inh: -0.67; CHOP inhibitor: -1.2; XBP1 UPR activ: -4.8; Lmaj promast: -6.1

Results for COc1cccc(C2CC(c3cccs3)=NN2C(=S)Nc2ccccc2)c1OC (stereo unspecified) ?
T cruzi repl: 39.8; CHOP UPR activ: -0.4; Dynein cargo inh: 0.0583; CHOP inhibitor: 9.5; XBP1 UPR activ: 1.4; Lmaj promast: 64.5*

Results for CCN(CC)CCN(C(=O)c1ccc2c(c1)CCCC2)c1nc2ccc(F)cc2s1 ?
T cruzi repl: 54.7*; CHOP UPR activ: 1.3; Dynein cargo inh: -1.08; CHOP inhibitor: 65.3; XBP1 UPR activ: -3.0; Lmaj promast: 35.5

Results for O=C(Nc1nc2cc(Cl)ccc2s1)C1CCCN(S(=O)(=O)c2cccc3cccnc23)C1 (stereo unspecified) ?
T cruzi repl: 27.6; CHOP UPR activ: 2.2; Dynein cargo inh: -0.354; CHOP inhibitor: 74.8*; XBP1 UPR activ: 1.2; Lmaj promast: 37.6

What do the screens show for `Cc1ccn2c(Nc3ccccc3)c(-c3ccccn3)nc2c1`?
T cruzi repl: 61.7*; CHOP UPR activ: 16.0; Dynein cargo inh: -0.541; CHOP inhibitor: 83.8*; XBP1 UPR activ: 9.4; Lmaj promast: 100.6*

Results for C/C(=N\NC(=O)COc1cccc(C)c1)c1ccc2ccccc2c1O ?
CHOP UPR activ: 1.0; XBP1 UPR activ: -1.4
